Measured values pooled from the literature.
Protocols differ between the studies behind these lines.
Nectin-4: Nectin-4 (Homo sapiens, UniProt Q96NY8)
SIGMAR1: Sigma non-opioid intracellular receptor 1 (SIGMAR1, Homo sapiens, UniProt Q99720)
PFF0160c: Dihydroorotate dehydrogenase (quinone), mitochondrial (PFF0160c, Plasmodium falciparum, UniProt Q08210)
PFF0160c E182D: Dihydroorotate dehydrogenase (quinone), mitochondrial (PFF0160c, Plasmodium falciparum, UniProt Q08210, E182D)

SMILES	target	read-out	mode	method	measurement	value
CCCC[C@@H]1NC(=O)[C@H](Cc2ccc(O)cc2)NC(=O)[C@@H]2CCCN2C(=O)[C@H](CC(=O)O)NC(=O)[C@H](C)NC(=O)[C@H](Cc2ccccc2)NC(=O)[C@@H]2CSCCC(=O)N3CN(CN(C3)C(=O)CCSC[C@H](NC(C)=O)C(=O)N[C@@H](CC(C)(C)C)C(=O)N3CCC[C@H]3C(=O)N[C@@H](CCC(=O)O)C(=O)N[C@H](CCCCNC(=O)CCc3cn(CCOCCOCCOCCN(CCOCCOCCOCCC(=O)N[C@H]4CSCCC(=O)N5CN6CN(C5)C(=O)CCSC[C@H](NC(=O)[C@@H](CC(=O)O)NC(=O)[C@H](Cc5cccc7ccccc57)NC(=O)[C@@H]5CCCN5C4=O)C(=O)N[C@@H](CCSC)C(=O)N[C@@H](CCCCNC(=N)N)C(=O)N[C@@H](CC(=O)O)C(=O)N[C@@H](Cc4c[nH]c5ccccc45)C(=O)N[C@@H](CO)C(=O)N[C@@H]([C@@H](C)O)C(=O)N4CCC[C@H]4C(=O)N4C[C@H](O)C[C@H]4C(=O)N[C@@H](Cc4c[nH]c5ccccc45)C(=O)N[C@H](C(N)=O)CSCCC6=O)CCOCCOCCOCCn4cc(CCC(=O)NCCCC[C@H]5NC(=O)[C@H](CCC(=O)O)NC(=O)[C@@H]6CCCN6C(=O)[C@H](CC(C)(C)C)NC(=O)[C@@H](NC(C)=O)CSCCC(=O)N6CN7CN(C6)C(=O)CCSC[C@H](NC(=O)[C@H](Cc6ccc(O)cc6)NC(=O)[C@@H]6CCCN6C5=O)C(=O)N[C@@H](Cc5ccccc5)C(=O)N[C@@H](C)C(=O)N[C@@H](CC(=O)O)C(=O)N5CCC[C@H]5C(=O)N[C@@H](Cc5ccc(O)cc5)C(=O)N[C@@H](CCCC)C(=O)N[C@H](C(N)=O)CSCCC7=O)nn4)nn3)C(=O)N3CCC[C@H]3C(=O)N[C@@H](Cc3ccc(O)cc3)C(=O)N2)C(=O)CCSC[C@@H](C(N)=O)NC1=O	Nectin-4	binding		SPR	Kd	3.9 nM
N[C@@H](C[C@]1(C(=O)O)C[C@H]2OC[C@@H](O)[C@@H](O)[C@H]2O1)C(=O)O	Glutamate receptor ionotropic, kainate 2 (Grik2, Rattus norvegicus, UniProt P42260, A518T/Y443F)	ligand displacement		radioligand	Ki	972 nM
CN(C)CC[C@@H](c1ccc(Cl)cc1)c1ccccn1	SIGMAR1	ligand displacement		radioligand	Ki	1990 nM
CC(CNCc1cn(Cc2cc(Br)cc(Br)c2)c2ccccc12)CNc1cc(=O)c2ccccc2[nH]1 (stereo not shown)	PFF0160c	enzyme activity	inhibitor	absorbance	IC50	2720 nM
CCCC[C@@H]1NC(=O)[C@H](Cc2ccc(O)cc2)NC(=O)[C@@H]2CCCN2C(=O)[C@H](CC(=O)O)NC(=O)[C@H](C)NC(=O)[C@H](Cc2ccccc2)NC(=O)[C@@H]2CSCCC(=O)N3CN(CN(C3)C(=O)CCSC[C@@H](C(=O)N[C@@H](CNC(=O)CCc3cn(CCOCCOCCOCCN(CCOCCOCCOCCC(=O)N[C@H]4CSCCC(=O)N5CN6CN(C5)C(=O)CCSC[C@H](NC(=O)[C@@H](CC(=O)O)NC(=O)[C@H](Cc5cccc7ccccc57)NC(=O)[C@@H]5CCCN5C4=O)C(=O)N[C@@H](CCSC)C(=O)N[C@@H](CCCCNC(=N)N)C(=O)N[C@@H](CC(=O)O)C(=O)N[C@@H](Cc4c[nH]c5ccccc45)C(=O)N[C@@H](CO)C(=O)N[C@@H]([C@@H](C)O)C(=O)N4CCC[C@H]4C(=O)N4C[C@H](O)C[C@H]4C(=O)N[C@@H](Cc4c[nH]c5ccccc45)C(=O)N[C@H](C(N)=O)CSCCC6=O)CCOCCOCCOCCn4cc(CCC(=O)NC[C@H](NC(=O)[C@@H]5CSCCC(=O)N6CN7CN(C6)C(=O)CCSC[C@H](NC(=O)[C@H](Cc6ccc(O)cc6)NC(=O)[C@@H]6CCCN6C(=O)[C@@H](C)NC(=O)[C@H](CCC(=O)O)NC(=O)[C@@H]6CCCN6C(=O)[C@H](CC(C)(C)C)NC(=O)[C@@H](NC(C)=O)CSCCC7=O)C(=O)N[C@@H](Cc6ccccc6)C(=O)N[C@@H](C)C(=O)N[C@@H](CC(=O)O)C(=O)N6CCC[C@H]6C(=O)N[C@@H](Cc6ccc(O)cc6)C(=O)N[C@@H](CCCC)C(=O)N5)C(N)=O)nn4)nn3)C(N)=O)NC1=O)C(=O)CCSC[C@H](NC(C)=O)C(=O)N[C@@H](CC(C)(C)C)C(=O)N1CCC[C@H]1C(=O)N[C@@H](CCC(=O)O)C(=O)N[C@H](C)C(=O)N1CCC[C@H]1C(=O)N[C@@H](Cc1ccc(O)cc1)C(=O)N2	Nectin-4	binding		SPR	Kd	3.7 nM
COc1cc(Nc2ccnc3cc(-c4ccncc4)ccc23)cc(OC)c1OC	PFF0160c E182D	enzyme activity	inhibitor	absorbance	IC50	1510 nM
CC(CN1c2ccccc2Sc2ccccc21)N(C)C (stereo not shown)	SIGMAR1	ligand displacement		radioligand	Ki	433 nM
C/C(=C\[N+](=O)[O-])c1ccccc1	nerA (Agrobacterium radiobacter, UniProt O31246)	binding		absorbance	Kd	730000 nM
CCCC[C@@H]1NC(=O)[C@H](Cc2ccc(O)cc2)NC(=O)[C@@H]2CCCN2C(=O)[C@H](CC(=O)O)NC(=O)[C@H](C)NC(=O)[C@H](Cc2ccccc2)NC(=O)[C@@H]2CSCCC(=O)N3CN(CN(C3)C(=O)CCSC[C@@H](C(=O)N[C@@H](C)C(N)=O)NC1=O)C(=O)CCSC[C@H](NC(C)=O)C(=O)N[C@@H](CC(C)(C)C)C(=O)N1CCC[C@H]1C(=O)N[C@@H](CCC(=O)O)C(=O)N[C@H](CCCCNC(=O)CCc1cn(CCOCCOCCOCCOCCOCCC(=O)N[C@H]3CSCCC(=O)N4CN5CN(C4)C(=O)CCSC[C@H](NC(=O)[C@@H](CCC(=O)O)NC(=O)[C@H](Cc4cccc6ccccc46)NC(=O)[C@@H]4CCCN4C3=O)C(=O)N[C@@H](CC(C)C)C(=O)N[C@@H](CCCCNC(=N)N)C(=O)N[C@@H](CC(=O)O)C(=O)N[C@@H](Cc3c[nH]c4ccccc34)C(=O)N[C@@H](CO)C(=O)N[C@@H]([C@@H](C)O)C(=O)N3CCC[C@H]3C(=O)N3C[C@H](O)C[C@H]3C(=O)N[C@@H](Cc3c[nH]c4ccccc34)C(=O)N[C@H](C(N)=O)CSCCC5=O)nn1)C(=O)N1CCC[C@H]1C(=O)N[C@@H](Cc1ccc(O)cc1)C(=O)N2	Nectin-4	binding		SPR	Kd	4.2 nM
CC(C)NC[C@@H](O)COc1cccc2ccccc12	SIGMAR1	ligand displacement		radioligand	Ki	344 nM
CCc1nc2nc(C)cc(Nc3cc(C)cc(C)c3)n2n1	PFF0160c E182D	enzyme activity	inhibitor	absorbance	IC50	8560 nM
Cc1c2ccncc2c(C)c2c1[nH]c1ccccc12	SIGMAR1	ligand displacement		radioligand	Ki	> 10000 nM
Cc1cc(NC(=O)c2cc(S(=O)(=O)N3CCCCC3)ccc2C)no1	PFF0160c	enzyme activity	inhibitor	absorbance	IC50	1700 nM
